Activity calls are given as the source filed them.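 How the source made its calls: active means compounds lowering viability with an AC50 at or under ten times their top valid dose; inconclusive means flat curve with 30 to 70% viability loss, or poor fit; inactive means flat near zero, weak potency, or rising signal.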

This is an account of results in PubChem BioAssay AID493093 (Broad Institute, 2011).

Test system in one assay: not listed separately
The assay is described as follows: cytotoxicity toward BJeHLT cells – cell-based, dry powder, set 2, counter-screen for Ras selective lethality project, dose response (AID 493093). The note with it: BJeHLT fibroblasts viability, Alamar Blue fluorescence, 48 h; at 48 µM (top of the series). The method in brief:
(§1)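 Signal: Alamar Blue conversion fluorescence, excitation 544 nm, emission 590 nm | Material: BJeHLT fibroblasts, BJ cells transformed with hTERT, SV40 LT and ST | Input: 1000 cells/well | Schedule: 48 h compound treatment at 37 °C, ~16 h dye incubation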
Turning to `CC(=O)Nc1c(C(=O)N2CCN(C(c3ccccc3)c3ccccc3)CC2)noc1C`, the activity change, negative = loss of viability was 8.25% (inactive).
Consider `Cc1onc(C(=O)N2CCN(C(c3ccccc3)c3ccccc3)CC2)c1N`, for which the activity change, negative = loss of viability is -0.577% (inactive).
Same read-out and setting: then `Cc1ccc(C(=O)N2CCN(C(c3ccccc3)c3ccccc3)CC2)c([N+](=O)[O-])c1`, with 13% (inactive); and `Cc1onc(C(=O)N2CCN(C(c3ccncc3)c3ccncc3)CC2)c1[N+](=O)[O-]`, with -2.93% (inactive).
With `Cc1onc(C(=O)N2CCN(C(c3ccccc3)c3ccccc3)CC2)c1Br`, the activity change, negative = loss of viability was 15.1% (inactive).
Still for that read-out and setting: to `Cc1oc(C)c(C(=O)N2CCN(C(c3ccccc3)c3ccccc3)CC2)c1C` belongs 19.3% (inactive).
Turning to `O=[N+]([O-])c1ccc(CN2CCN(C(c3ccccc3)c3ccccc3)CC2)o1`, the activity change, negative = loss of viability is -7.38% (inactive).
On the same count and under the same terms, then `Cc1onc(C(=O)NCCNC(c2ccccc2)c2ccccc2)c1[N+](=O)[O-]`, with -11.4% (inactive).
On the same count and under the same terms, to `Cc1onc(C(=O)N2CCN(C(c3ccccc3)c3ccccc3)CC2)c1C` belongs 18.4% (inactive); to `Cc1onc(C(=O)N2CCN(C(c3ccccc3)c3ccccc3)CC2)c1NS(C)(=O)=O`, 7.7% (inactive).
Take `CC(C)c1onc(C(=O)N2CCN(C(c3ccccc3)c3ccccc3)CC2)c1[N+](=O)[O-]`: the activity change, negative = loss of viability is 10% (inactive).
As to `O=C(c1noc2ccccc12)N1CCN(C(c2ccccc2)c2ccccc2)CC1`, the activity change, negative = loss of viability was 15.4% (inactive).

Staying with this assay, now noted: BJeHLT fibroblasts viability, Alamar Blue fluorescence, 48 h; at 68 µM (top of the series).
Take `Cc1onc(C(=O)NCc2ccc(F)cc2)c1[N+](=O)[O-]`: the activity change, negative = loss of viability was 10.9% (inactive).
As to `Cc1onc(C(=O)N2CCN(Cc3ccccc3)CC2)c1[N+](=O)[O-]`, the activity change, negative = loss of viability was 4.74% (inactive).
The same measure, in the same setting: then `Cc1onc(C(=O)N2CCOCC2)c1[N+](=O)[O-]`, with 1.06% (inactive).
Same read-out and setting: to `COc1ccccc1N1CCN(C(=O)c2noc(C)c2[N+](=O)[O-])CC1` belongs 7.12% (inactive).
Still for that read-out and setting: to `CCOC(=O)N1CCN(C(=O)c2noc(C)c2[N+](=O)[O-])CC1` belongs 6.37% (inactive); to `Cc1cc(C(=O)N2CCN(Cc3ccccc3)CC2)no1`, 1.07% (inactive).

The next assay relates to BJeHLT fibroblasts viability, Alamar Blue fluorescence, 48 h. The assay is described as above.
Settings: not given
The method in brief:
as §1
Take `Cc1onc(C(=O)N2CCN(C(c3ccc(Cl)cc3)c3ccc(Cl)cc3)CC2)c1[N+](=O)[O-]`: the AC50 is 0.272 µM.
Consider `Cc1onc(C(=O)N2CCN(C(c3ccccn3)c3ccccn3)CC2)c1[N+](=O)[O-]`, for which the AC50 is > 47.6 µM (inactive).
Same read-out and setting: to `O=C(NCCNC(c1ccccc1)c1ccccc1)c1ccc([N+](=O)[O-])o1` belongs 3.35 µM; to `Cc1onc(C(=O)N2CCN(C(c3ccc(F)cc3)c3ccc(F)cc3)CC2)c1[N+](=O)[O-]`, 0.757 µM; to `Cc1onc(C(=O)N2CCCN(C(c3ccccc3)c3ccccc3)CC2)c1[N+](=O)[O-]`, 2.79 µM.
For `O=C(c1ccc([N+](=O)[O-])o1)N1CCCN(C(c2ccccc2)c2ccccc2)CC1`, the concentration at half-maximal activity (AC50) was 46.2 µM.
Turning to `O=C(c1ccc([N+](=O)[O-])o1)N1CCN(C(c2ccccc2)c2ccccc2)CC1`, the AC50 was 18.9 µM.
The same measure, in the same setting: then `COc1ccc(C(c2ccc(OC)cc2)N2CCN(C(=O)c3ccc([N+](=O)[O-])o3)CC2)cc1`, with 6.85 µM.
Same read-out and setting: then `O=C(c1ccc([N+](=O)[O-])o1)N1CCN(C(c2ccc(F)cc2)c2ccc(F)cc2)CC1`, with 12.1 µM; and `COc1ccc(C(c2ccc(OC)cc2)N2CCN(C(=O)c3noc(C)c3[N+](=O)[O-])CC2)cc1`, with 5.32 µM; and `Cc1onc(C(=O)N2CCN(C(c3ccccc3)c3ccc(Cl)cc3)CC2)c1[N+](=O)[O-]` (stereo not given), with 0.51 µM.
`Cc1onc(C(=O)N2CCN(C(c3ccccc3)c3ccccc3)CC2)c1[N+](=O)[O-]`: the AC50 was 4.97 µM.
